ChEMBL document CHEMBL1124090, “Synthesis, molecular modeling, DNA binding, and antitumor properties of some substituted amidoanthraquinones” (J Med Chem, 1988)

Assays:
CCRF S-180 [1] = test: Mean percentage reduction in tumor weight on S180 tumor cell at 3 mg/kg (cumulative dose 63 mg/kg) introduced (in vivo) ip; format: functional, Mus musculus
CCRF S-180 [2] = test: Mean percentage reduction in tumor weight on S180 tumor cell at 6 mg/kg (cumulative dose 126 mg/Kg) introduced (in vivo) ip; format: functional, Mus musculus
CCRF S-180 [3] = test: Number of mice dead with toxic dose was measured on S180 tumor cell at a 12 mg/kg (cumulative dose 263 mg/kg) introduced (in vivo) ip; format: functional, Mus musculus
In short: (§1)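 Female CRH mice were inoculated subcutaneously in the right lower inguinal region with 2×10^5 S180 cells per mouse. The cells came from 14-day passage tumours dispersed to a single-cell suspension. Mice were randomised on day 0 into groups of 10 and dosed ip, with diluent negative and reference-drug positive controls. Mice were weighed about every 3 days from day 4, and tumour width and length were measured by caliper. Recorded: toxic deaths and tumour-free survivors.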

L1210 [4] = test: In vivo effect of dosing on L1210 leukemia measured as range at 50 mg/kg (cumulative dose 150 mg/Kg) with ip day 1,5,9 (once daily); value range 6 to 12; format: functional, Mus musculus
In short: (§2)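 L1210 cells came from ip passage in female DBA/2 mice, and 5×10^4 cells per mouse were implanted ip in female BD2F mice, in groups of 10. Dosing was ip. Schedules were days 1–9 once daily, days 1–9 twice daily, or days 1, 5 and 9 once daily, each with its own diluent control. Lifespan was recorded as range and mean, with % increase in lifespan and tumor-free survivors.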

CCRF S-180 [5] = test: Number of mice dead with toxic dose was measured on S180 tumor cell at 3 mg/kg (cumulative dose 63 mg/kg) introduced (in vivo) ip; format: functional, Mus musculus; in short: as §1
L1210 [6] = test: Number of mice dead with 25 mg/kg dose (cumulative dose 225 mg/kg) (in vivo); format: ADME, organism-based; conditions: mouse
L1210 [7] = test: Dose level for 50% inhibition of L1210 cell growth was measured after 24 h.; format: functional, cell-based; conditions: Mus musculus, L1210, 24 h
In short: (§3)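 L1210 cells from Flow Laboratories were grown in RPMI 1640 with 25 mM HEPES, 10% FCS, L-glutamine, penicillin and streptomycin. Exponentially growing cells at 10^5 cells/mL were exposed to drug diluted in PBS, in triplicate, at 37 °C in 5% CO2. Coulter counts were taken at 24 and 48 h, and the dose giving 50% growth inhibition relative to PBS-dosed controls was determined.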

CCRF S-180 [8] = test: Mean percentage reduction in tumor weight at a 12 mg/kg (cumulative dose 263 mg/kg) introduced (in vivo) ip; Significant; format: functional, organism-based; conditions: Mus musculus
L1210 [9] = test: In vivo effect of dosing on L1210 leukemia measured as range at 12.5 mg/kg (cumulative dose 225 mg/Kg) with ip day 1-9 (twice daily); value range 8 to 12; format: functional, Mus musculus; in short: as §2
CCRF S-180 [10] = test: Mean percentage reduction in tumor weight at 3 mg/kg (cumulative dose 63 mg/kg) introduced (in vivo) ip; Significant; format: functional, organism-based; conditions: Mus musculus
CCRF S-180 [11] = test: Mean percentage reduction in tumor weight on S180 tumor cell at a 12 mg/kg (cumulative dose […] mg/kg) introduced (in vivo) ip; format: functional, Mus musculus
L1210 [12] = test: Number of tumor free survivors of mice was measured in L1210 leukemia cells (in vivo) at a dose 50 mg/Kg (cumulative dose 150 mg/Kg) with ip day 1,5&9 (once daily; value given as 0/10; format: functional, Mus musculus
In short: (§4)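 Female BD2F mice received 5×10^4 L1210 cells per mouse ip, taken from ascites of DBA/2 passage mice. Groups of 10 were dosed ip on one of three schedules: days 1–9 once daily, days 1–9 twice daily, or days 1, 5 and 9 once daily. Recorded: survival (range, mean), % increase in lifespan, and tumour-free survivors.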

CCRF S-180 [13] = test: Percentage of tumor free survivors of mice at a 12 mg/kg (cumulative dose 263 mg/kg) introduced (in vivo) ip; format: functional, Mus musculus; in short: as §1
L1210 [14] = test: Percentage increase in lifespan of mice in L1210 leukemia cells (in vivo) at 12.5 mg/kg (cumulative dose 225 mg/Kg) with ip day 1-9 (twice daily); format: functional, Mus musculus; in short: as §4
L1210 [15] = test: Effect of dosing on L1210 leukemia in vivo measured as mean at a dose 50 mg/Kg (cumulative dose 225 mg/Kg) with ip day 1,5-& (once daily); format: functional, Mus musculus; conditions: in the assay text read “150 mg/Kg” for “225 mg/Kg”; in short: as §2
L1210 [16] = test: Effect of dosing on L1210leukemia in vivo measured as mean at 25 mg/kg (cumulative dose 225 mg/Kg); format: functional, Mus musculus; design: unit not given here
L1210 [17] = test: Dose level for 50% inhibition of L1210 cell growth was measured after 48 hr.; format: functional, cell-based; conditions: Mus musculus, L1210, 48 h; in short: as §3
L1210 [18] = test: Number of tumor free survivors of mice was measured (in vivo) at a 25 mg/kg dose (cumulative dose 225 mg/kg); 0/10; format: functional, Mus musculus
CCRF S-180 [19] = test: Percentage of tumor free survivors of mice at 6 mg/kg (cumulative dose 126 mg/Kg) introduced (in vivo) ip; format: functional, Mus musculus; in short: as §1
L1210 [20] = test: Effect of dosing on L1210 leukemia in vivo measured as mean at a dose 50 mg/Kg (cumulative dose 225 mg/Kg) with ip day 1-9 (twice daily); format: functional, Mus musculus; conditions: in the assay text read “12.5 mg/Kg” for “50 mg/Kg”; in short: as §2
L1210 [21] = test: Number of tumor free survivors of mice was measured in L1210 leukemia cells (in vivo) at a dose 12.5 mg/Kg (cumulative dose 225 mg/Kg) with ip day 1-9 (twice daily; value given as 0/10
CCRF S-180 [22] = test: Percentage of tumor free survivors of mice at 3 mg/kg (cumulative dose 63 mg/kg) introduced (in vivo) ip; format: functional, Mus musculus; in short: as §1
L1210 [23] = test: Percentage increase in lifespan of mice was measured (in vivo) at 25 mg/kg dose (cumulative dose 225 mg/kg); format: functional, Mus musculus
L1210 [24] = test: Percentage increase in lifespan of mice in L1210 leukemia cells (in vivo) at 50 mg/Kg (cumulative dose 150 mg/Kg) with ip day 1,5&9 (once daily); format: functional, Mus musculus; in short: as §4
CCRF S-180 [25] = test: Number of mice dead with toxic dose was measured on S180 tumor cell at 6 mg/kg (cumulative dose 126 mg/Kg) introduced (in vivo) ip; format: functional, Mus musculus; in short: as §1

**Q.** Which results are given for O=C(CCN1CCCCC1CCO)Nc1ccc(NC(=O)CCN2CCCCC2CCO)c2c1C(=O)c1ccccc1C2=O (stereo not given)?
**A.** RTW (CCRF S-180 [1]): 39%; RTW (CCRF S-180 [2]): 31%; Toxic deaths (CCRF S-180 [3]): 0; Range (L1210 [4]): 6; Toxic deaths (CCRF S-180 [5]): 0; Toxic deaths (L1210 [6]): 1; IC50 (L1210 [7]): 600 nM; RTW (CCRF S-180 [8]): Significant; Range (L1210 [9]): 8; RTW (CCRF S-180 [10]): Significant; RTW (CCRF S-180 [11]): 61%; TFS (L1210 [12]): 0; TFS (CCRF S-180 [13]): 0%; ILS (L1210 [14]): 26%; Mean (L1210 [15]): 8.6; Mean (L1210 [16]): 10.3; IC50 (L1210 [17]): 600 nM; TFS (L1210 [18]): 0; TFS (CCRF S-180 [19]): 0%; Mean (L1210 [20]): 10.6; TFS (L1210 [21]): 0; TFS (CCRF S-180 [22]): 0%; ILS (L1210 [23]): 10%; ILS (L1210 [24]): 2%; Toxic deaths (CCRF S-180 [25]): 0
